Results reported in ChEMBL document CHEMBL5236592, “Induction of Ferroptosis in Glioblastoma and Ovarian Cancers by a New Pyrrole Tubulin Assembly Inhibitor” (J Med Chem, 2022).
The source made the active and inactive calls. The calls are words filed in the database; no cut-off is given here.

Columns and labels:
[1] = test system: Mus musculus; assay: Upregulation of Clsd1 mRNA expression in tumor of BALB/C nu/nu mouse xenografted with human U-87 MG cells at 25 mg/kg, ip administered every 2 days for 40 days by qPCR analysis; type: functional, organism-based; settings: time 40.0 day
How it was run: (§1)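 Female BALB/c nu/nu mice bearing sc U-87 MG or SKOV-3 xenografts were dosed ip at 25 mg/kg (100 μL) every 2 days, or given saline, and tumors were taken at day 40. RNA was extracted from about 20 mg of tissue. qPCR ran 40 cycles (95 °C 15 min; 94 °C 20 s; 60 °C 34 s) on a 69-gene panel. Fold change was by 2^–ΔΔCt, with ≥1.5 counted as increased.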

[2] = Selectivity index, ratio of IC50 for cytotoxicity against human U-87 MG cells to IC50 for cytotoxicity against human OVCAR-3 cells; type: toxicity, cell-based; settings: U-87 MG cells versus OVCAR-3 cells, read-out: Ratio IC50
[3] = test system: Mus musculus; assay: Upregulation of Hspb5 mRNA expression in tumor of BALB/C nu/nu mouse xenografted with human U-87 MG cells at 25 mg/kg, ip administered every 2 days for 40 days by qPCR analysis; type: functional, organism-based; settings: time 40.0 day
How it was run: (§2)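 Female BALB/c nu/nu mice, 10 weeks old, 4 per group. Inoculated s.c. with 1 × 10^8 cells/mL of log-phase U-87 MG or SKOV-3 cells. Dosed i.p. with 100 μL at 25 mg/kg every 2 days; controls got 100 μL saline. Tumors harvested on day 40. RNA extracted from about 20 mg of tissue. qPCR panel of 69 genes, 40 cycles (94 °C 20 s, 60 °C 34 s). Analysed by 2–ΔΔCt; fold ≥1.5 taken as increased.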

[4] = test system: U-87MG ATCC; assay: Induction of ferroptosis-mediated antitumor activity against human U-87 MG cells xenografted in BALB/C nu/nu mouse assessed as increase in malondialdehyde level in tumor at 25 mg/kg, ip administered every 2 days for 40 days by biochemical analysis; type: functional, organism-based; settings: time 40.0 day
How it was run: (§3)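 U-87 MG or SKOV-3 sc xenografts (1 × 10^8 cells/mL) in female BALB/c nu/nu mice, 4 per group. Given 25 mg/kg ip in 100 μL every 2 days, or saline. Tumors harvested on day 40 and assayed for LPO, MDA, lactic acid, total glutathione (GSH + GSSG), ATP and Fe2+.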

[5] = test system: SK-OV-3; assay: Induction of ferroptosis-mediated antitumor activity against human SK-OV-3 cells xenografted in BALB/C nu/nu mouse assessed as reduction in total glutathione level in tumor at 25 mg/kg, ip administered every 2 days for 40 days by biochemical analysis; type: functional, organism-based; settings: time 40.0 day; how it was run: as §3
[6] = test system: U-87MG ATCC; assay: Antitumor activity against human U-87 MG cells xenografted in BALB/C nu/nu mouse assessed as reduction in CD31 expression in tumor at 25 mg/kg, ip administered every 2 days for 40 days by immunofluoresence staining based assay; type: functional, organism-based; settings: time 40.0 day
How it was run: (§4)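 Female BALB/c nu/nu mice, 10 weeks old, 4 per group. Received subcutaneous U-87 MG or SKOV-3 cells (1 × 10^8 cells/mL, harvested in log phase). Dosed ip with 100 μL at 25 mg/kg every 2 days; controls got 100 μL saline on the same schedule. Sacrificed at 40 days; tumors weighed, volume = ab²/2. Tumor sections (6 μm, paraffin) stained by immunofluorescence for Ki67 or CD31 with Alexa Fluor 488 secondary.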

[7] = test system: Mus musculus; assay: Upregulation of Gls2 mRNA expression in tumor of BALB/C nu/nu mouse xenografted with human SK-OV-3 cells at 25 mg/kg, ip administered every 2 days for 40 days by qPCR analysis; type: functional, organism-based; settings: time 40.0 day; how it was run: as §1
[8] = test system: Mus musculus; assay: Upregulation of Rpl8 mRNA expression in tumor of BALB/C nu/nu mouse xenografted with human SK-OV-3 cells at 25 mg/kg, ip administered every 2 days for 40 days by qPCR analysis; type: functional, organism-based; settings: time 40.0 day; how it was run: as §2
[9] = test system: SK-OV-3; assay: Antitumor activity against human SK-OV-3 cells xenografted in BALB/C nu/nu mouse assessed as reduction in tumor growth at 25 mg/kg, ip administered every 2 days for 40 days; type: functional, organism-based; settings: time 40.0 day; how it was run: as §4
[10] = test system: SK-OV-3; assay: Induction of ferroptosis-mediated antitumor activity against human SK-OV-3 cells xenografted in BALB/C nu/nu mouse assessed as increase in lactic acid level in tumor at 25 mg/kg, ip administered every 2 days for 40 days by biochemical analysis; type: functional, organism-based; settings: time 40.0 day; how it was run: as §3
[11] = test system: Mus musculus; assay: Upregulation of Lpcat3 mRNA expression in tumor of BALB/C nu/nu mouse xenografted with human U-87 MG cells at 25 mg/kg, ip administered every 2 days for 40 days by qPCR analysis; type: functional, organism-based; settings: time 40.0 day; how it was run: as §2
[12] = test system: Mus musculus; assay: Upregulation of Htra2 mRNA expression in tumor of BALB/C nu/nu mouse xenografted with human U-87 MG cells at 25 mg/kg, ip administered every 2 days for 40 days by qPCR analysis; type: functional, organism-based; settings: time 40.0 day; how it was run: as §2
[13] = test system: Mus musculus; assay: Upregulation of Cisd1 mRNA expression in tumor of BALB/C nu/nu mouse xenografted with human SK-OV-3 cells at 25 mg/kg, ip administered every 2 days for 40 days by qPCR analysis; type: functional, organism-based; settings: time 40.0 day; how it was run: as §1
[14] = test system: T-cell line; assay: Cytotoxicity against human primary T-lymphocytes assessed as reduction in cell viability at 0.1 uM incubated for 48 to 72 hrs by Annexin V- APC/PI staining based flow cytometry analysis; type: toxicity; settings: time 48-72 hrs
How it was run: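 T lymphocytes negatively selected from healthy-donor PBMCs isolated by density gradient. Cultured at 1.5 × 10^6/mL with 0.1, 1.0 or 2.5 μM compound, DMSO vehicle or untreated, for 48 or 72 h. Stained with annexin V-APC and propidium iodide; early and late apoptotic fractions counted by flow cytometry.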

[15] = test system: Mus musculus; assay: Upregulation of Dpp4 mRNA expression in tumor of BALB/C nu/nu mouse xenografted with human SK-OV-3 cells at 25 mg/kg, ip administered every 2 days for 40 days by qPCR analysis; type: functional, organism-based; settings: time 40.0 day; how it was run: as §1
[16] = test system: Mus musculus; assay: Upregulation of Sat1 mRNA expression in tumor of BALB/C nu/nu mouse xenografted with human U-87 MG cells at 25 mg/kg, ip administered every 2 days for 40 days by qPCR analysis; type: functional, organism-based; settings: time 40.0 day; how it was run: as §2
[17] = test system: U-87MG ATCC; assay: Antitumor activity against human U-87 MG cells xenografted in BALB/C nu/nu mouse assessed as reduction in tumor growth at 25 mg/kg, ip administered every 2 days for 40 days; type: functional, organism-based; settings: time 40.0 day; how it was run: as §4
[18] = test system: Mus musculus; assay: Upregulation of TFRC mRNA expression in tumor of BALB/C nu/nu mouse xenografted with human U-87 MG cells at 25 mg/kg, ip administered every 2 days for 40 days by qPCR analysis; type: functional, organism-based; settings: time 40.0 day; how it was run: as §2
[19] = test system: Mus musculus; assay: Upregulation of Gclc mRNA expression in tumor of BALB/C nu/nu mouse xenografted with human U-87 MG cells at 25 mg/kg, ip administered every 2 days for 40 days by qPCR analysis; type: functional, organism-based; settings: time 40.0 day; how it was run: as §1
[20] = test system: Mus musculus; assay: Upregulation of Cpx mRNA expression in tumor of BALB/C nu/nu mouse xenografted with human SK-OV-3 cells at 25 mg/kg, ip administered every 2 days for 40 days by qPCR analysis; type: functional, organism-based; settings: time 40.0 day; how it was run: as §1
[21] = test system: Mus musculus; assay: Upregulation of TFRC mRNA expression in tumor of BALB/C nu/nu mouse xenografted with human SK-OV-3 cells at 25 mg/kg, ip administered every 2 days for 40 days by qPCR analysis; type: functional, organism-based; settings: time 40.0 day; how it was run: as §2

Compound: COc1cc(C(=O)c2cn(-c3ncccn3)cc2-c2ccco2)cc(OC)c1OC
- Activity [1]: Active
- selectivity ratio [2]: 3.5
- Activity [3]: Active
- Activity [4]: Active
- Activity [5]: Active
- Activity [6]: Active
- Activity [7]: Active
- Activity [8]: Active
- Activity [9]: Active
- Activity [10]: Active
- Activity [11]: Active
- Activity [12]: Active
- Activity [13]: Active
- Activity [14]: Non-Toxic
- Activity [15]: Active
- Activity [16]: Active
- Activity [17]: Active
- Activity [18]: Active
- Activity [19]: Active
- Activity [20]: Active
- Activity [21]: Active
